For 21 molecules, IC50 and T/C results are on record in ChEMBL document CHEMBL1125102, “Synthesis and biological evaluation of 2-styrylquinazolin-4(3H)-ones, a new class of antimitotic anticancer agents which inhibit tubulin polymerization” (J Med Chem, 1990).

Experiment [1] relates to L1210. In words: In vitro inhibition of L1210 murine leukemia cells by using MTT assay in cell culture. Type of experiment: functional, cell-based. As to conditions: Mus musculus. In short, it runs like this: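 L1210 murine leukemia cells in culture; cytotoxicity measured by MTT assay, reported as IC50 in μg/mL.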
Experiment [2] relates to L1210. In words: In vivo inhibition of L1210 murine leukemia cells in mice (ip) at a dose of 240 mg/kg. Type of experiment: functional, Mus musculus. In short, it runs like this:
(§1)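 L1210 murine leukemia in mice: tumor cells inoculated ip, drug injected ip one day later; efficacy expressed as % T/C at the stated dose.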

For another experiment, the target named is Tubulin. In words: Inhibition of tubulin polymerization. Format: functional. Summed up: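 Glutamate-driven assembly: purified tubulin 1.0 mg/mL (10 μM) in 1.0 M monosodium glutamate pH 6.6, 1.0 mM MgCl2, 4% (v/v) DMSO, preincubated with drug 15 min at 37 °C, chilled, GTP added, then warmed 0→37 °C in cuvettes with turbidity read-out. IC50 = drug level halving extent of polymerization, obtained graphically in triplicate experiments.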

The test system of experiment [3] is L1210. In words: In vivo inhibition of L1210 murine leukemia cells in mice (ip) at a dose of 200 mg/kg. Format: functional, Mus musculus. Summed up: as §1
Experiment [4] deals with L1210. In words: In vivo inhibition of L1210 murine leukemia cells in mice (ip) at a dose of 50 mg/kg. Type of experiment: functional, Mus musculus. In short, it runs like this:
as §1

The subject of experiment [5] is L1210. As to the kind of experiment: In vivo inhibition of L1210 murine leukemia cells in mice (ip) at a dose of 100 mg/kg. Type of experiment: functional, Mus musculus. Summed up:
as §1

The subject of experiment [6] is L1210. As to the kind of experiment: In vivo inhibition of L1210 murine leukemia cells in mice (ip) at a dose of 12 mg/kg. Format: functional, Mus musculus. In short, it runs like this: as §1
In experiment [7] the test system is L1210. In words: In vivo inhibition of L1210 murine leukemia cells in mice (ip) at a dose of 25 mg/kg. Format: functional, Mus musculus. Summed up:
as §1

Experiment [8] in a line: Antitumor activity against human melanoma xenograft LOX (SC) cells was determined after (ip) administration of a dose of 60 mg/kg. Format: functional.
Experiment [9] in a line: Antitumor activity against human melanoma xenograft LOX (SC) cells was determined after (ip) administration of a dose of 120 mg/kg. Format: functional.
Experiment [10] is described as follows: Antitumor activity against human melanoma xenograft LOX (SC) cells was determined after (ip) administration of a dose of 240 mg/kg. Type of experiment: functional. (A xenograft is tissue or cells of one species grown in another, often human tumour cells in immunodeficient mice.)
The test system of experiment [11] is MX1. As to the kind of experiment: Antitumor activity against human mammary tumor xenograft MX-1(SRC) cells was determined after (ip) administration of a dose of 120 mg/kg. Type of experiment: functional.
Experiment [12] concerns MX1. In words: Antitumor activity against human mammary tumor xenograft MX-1(SRC) cells was determined after (ip) administration of a dose of 240 mg/kg. Type of experiment: functional.
The subject of experiment [13] is MX1. In words: Antitumor activity against human mammary tumor xenograft MX-1(SRC) cells was determined after (ip) administration of a dose of 60 mg/kg. Type of experiment: functional.
A short description of experiment [14]: Antitumor activity against murine melanoma B16 cells was determined after (ip) administration of a dose of 100 mg/kg, ip. Format: functional, Mus musculus. As to conditions: route intraperitoneal.
A short description of experiment [15]: Antitumor activity against murine melanoma B16 cells was determined after (ip) administration of a dose of 200 mg/kg, ip. Type of experiment: functional, Mus musculus. To be noted: route intraperitoneal.
Experiment [16] can be described thus: Antitumor activity against murine melanoma B16 cells was determined after (ip) administration of a dose of 300 mg/kg, ip. Format: functional, Mus musculus. As to conditions: route intraperitoneal.
Experiment [17] is described as follows: Antitumor activity against murine melanoma B16 cells was determined after (ip) administration of a dose of 400 mg/kg, ip. Type of experiment: functional, Mus musculus. To be noted: route intraperitoneal.
Experiment [18] is described as follows: Antitumor activity against murine melanoma B16 cells was determined after (ip) administration of a dose of 50 mg/kg, ip. Type of experiment: functional, Mus musculus. As to conditions: route intraperitoneal.
For experiment [19], the system named is L1210. In words: (§2) Antitumor activity against […] was determined after (ip) administration of a dose of 60 mg/kg. Type of experiment: functional, Mus musculus.
The subject of experiment [20] is P388. The description is as §2. Type of experiment: functional, Mus musculus.
The test system of experiment [21] is L1210. As to the kind of experiment: (§3) Antitumor activity against murine leukemia P388 cells was determined after (ip) administration of a dose of 120 mg/kg. Type of experiment: functional, Mus musculus.
Experiment [22] relates to P388. Described as §3. Format: functional, Mus musculus.
Experiment [23] in a line: Antitumor activity against murine sarcoma M531 cells was determined after (ip) administration of a dose of 120 mg/kg, ip. Format: functional, Mus musculus. To be noted: route intraperitoneal.
Experiment [24] in a line: Antitumor activity against murine sarcoma M531 cells was determined after (ip) administration of a dose of 240 mg/kg, ip. Type of experiment: functional, Mus musculus. As to conditions: route intraperitoneal.

≈ marks a conversion by molar mass, not a printed value. Where “and” joins values, the source holds several entries; their conditions need not be identical. Equal entries are not always repeated.

As usually defined, the IC50 is the point on the concentration scale where inhibition reaches its midpoint. Read a high IC50 as weaker potency. Take `O=c1[nH]c(/C=C/c2ccccc2)nc2ccccc12`: the figures for the IC50 in the experiment on L1210 [1] and against Tubulin were 0.02 µg/mL (≈ 0.0806 µM) and 11 µM, respectively. For the same molecule, in the experiment on L1210 [2], the T/C turned out to be 133%.

As to `Oc1nc(C#Cc2ccccc2)nc2ccc(Cl)cc12`, in the experiment with L1210 [3], the T/C came to 125%. The IC50 with L1210 [1] is 0.002 µg/mL (≈ 0.00712 µM); on Tubulin, more than 40 µM.

Turning to `Oc1nc(/C=C/c2ccccc2)nc2ccc(Cl)cc12`, the results for the IC50 in the experiment on L1210 [1] and at Tubulin were 0.001 µg/mL (≈ 0.00354 µM) and 2.5 µM, respectively. Also, the T/C with L1210 [4] was determined as 146%.

As for `CC(=O)Oc1ccc2nc(/C=C/c3ccccc3)nc(O)c2c1`, the T/C in the experiment on L1210 [3] turned out to be 78%. Further, the IC50 with L1210 [1] was found to be 0.3 µg/mL (≈ 0.979 µM); at Tubulin, 4 µM.

In the case of `Oc1nc(/C=C/c2ccccc2)nc2ccc3ncccc3c12`, the IC50 was 0.4 µg/mL (≈ 1.34 µM) with L1210 [1] and more than 40 µM at Tubulin. In addition, the T/C in the experiment on L1210 [4] is 95%.

As to `COc1ccc2nc(CC(c3ccccc3)N3CCCCC3)nc(O)c2c1` (stereo not drawn), the T/C with L1210 [5] amounted to 107%. In addition, the IC50 came to 0.001 µg/mL (≈ 0.00275 µM) in the experiment on L1210 [1] and 14 µM against Tubulin.

For the molecule `CCOc1ccc2nc(/C=C/c3ccccc3)nc(O)c2c1`, the IC50 was 0.4 µg/mL (≈ 1.37 µM) with L1210 [1] and more than 40 µM against Tubulin.

As to `Cc1nc(O)c2cc(Cl)ccc2n1`, the concentration for half-maximal inhibition (IC50) in the experiment with L1210 [1] was more than 1 µg/mL; at Tubulin it was more than 40 µM.

Regarding `CCN(CC)CCCC(C)Nc1nc(/C=C/c2ccccc2)nc2ccc(Cl)cc12` (stereo not drawn), the T/C in the experiment on L1210 [6] worked out at 105%. This molecule gave an IC50 at Tubulin of more than 40 µM.

For the molecule `Oc1nc(/C=C/c2ccccc2)nc2cc(Cl)ccc12`, the results for the IC50 in the experiment with L1210 [1] and on Tubulin were more than 1 µg/mL and 17 µM, respectively.

With `Oc1nc(/C=C/c2ccccc2)nc2sccc12`, the T/C with L1210 [3] came to 92%. Also, the figures for the IC50 in the experiment with L1210 [1] and at Tubulin were more than 1 µg/mL and more than 40 µM, respectively.

Regarding `COc1cc2nc(/C=C/c3ccccc3)nc(O)c2cc1OC`, the T/C with L1210 [3] is recorded as 96%. In addition, the IC50 in the experiment on L1210 [1] came to 0.03 µg/mL (≈ 0.0973 µM); on Tubulin it was 3.3 µM.

For the molecule `C/C=C/c1nc(O)c2cc(Cl)ccc2n1`, in the experiment on L1210 [3], the T/C is recorded as 95%. For the same molecule, the results for the IC50 with L1210 [1] and against Tubulin were more than 1 µg/mL and more than 40 µM, respectively.

`Nc1ccc2nc(/C=C/c3ccccc3)nc(O)c2c1`: the figures for the IC50 in the experiment on L1210 [1] and against Tubulin were 0.6 µg/mL (≈ 2.28 µM) and more than 40 µM, respectively.

As for `Cc1ccc2nc(/C=C/c3ccccc3)nc(O)c2c1`, the IC50 was 0.02 µg/mL (≈ 0.0762 µM) in the experiment with L1210 [1] and 2 µM against Tubulin. Moreover, in the experiment on L1210 [7], the T/C stood at 107%.

With `COc1ccc2nc(/C=C/c3ccccc3)[nH]c(=O)c2c1`, the IC50 in the experiment with L1210 [1] came out at 0.001 µg/mL (≈ 0.00359 µM); on Tubulin, 2 µM. For the same molecule, the T/C is listed as 173% with L1210 [4]; 142% in experiment [8]; 142% in experiment [9]; 153% in [10]; 16% with MX1 [11]; -81% in the experiment on MX1 [12]. Further, the T/C in the experiment on MX1 [13] is 21%; in experiment [14] it was 145%; in experiment [15], 197% and 141%; in experiment [16], 158%; in [17] it was 190%; in experiment [18] it was 129%. The T/C in the experiment with L1210 [19] came out at 158%; with P388 [20], 135%; with L1210 [21] it was 225%; with P388 [22], 174%; in experiment [23], 136%; in experiment [24] it was 154%.

`CN1CCN(c2cc3nc(/C=C/c4ccccc4)nc(O)c3cc2F)CC1`: the IC50 is 0.2 µg/mL (≈ 0.549 µM) with L1210 [1] and more than 40 µM at Tubulin. Besides, in the experiment with L1210 [4], the T/C is on record as 100%.

For the molecule `C/C=C/c1nc(O)c2ccccc2n1`, the IC50 in the experiment on L1210 [1] is more than 1 µg/mL; at Tubulin, more than 40 µM.

As for `Oc1nc(/C=C/c2ccccc2)nc2ccc(Br)cc12`, the results for the IC50 in the experiment on L1210 [1] and against Tubulin were 0.01 µg/mL (≈ 0.0306 µM) and 2 µM, respectively. Further, the T/C in the experiment with L1210 [7] amounted to 133%.

With `Oc1nc(/C=C/c2ccccc2)nc2cc(N3CCCCC3)c(F)cc12`, the T/C with L1210 [3] is 85%. In addition, the IC50 is 0.2 µg/mL (≈ 0.572 µM) in the experiment with L1210 [1] and more than 40 µM against Tubulin.

For the molecule `Oc1nc(/C=C/c2ccccc2)nc2c(Cl)cccc12`, the IC50 in the experiment with L1210 [1] was more than 1 µg/mL; against Tubulin, more than 40 µM.
